Where only a bound is given, the exact number is not on record here.

Our source for the IC50 and Ratio IC50 values is ChEMBL document CHEMBL2016466, “Design, synthesis, and biological evaluation of new diaminoquinazolines as β-catenin/Tcf4 pathway inhibitors” (J Med Chem, 2012).

Experiment [1] has as its target TCF4/beta-catenin (Homo sapiens, UniProt P35222+Q9NQB0). Kind of experiment: Inhibition of beta-catenin/TCF4 pathway expressed in HCT116 cells containing delta45S mutant after 24 hrs by luciferase reporter gene assay. As to conditions: hct-116. The format is cell-based. The gist of the method: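 HCT116 cells at 1 × 10⁴/well, cotransfected with 50 ng TOP-FLASH reporter (Tcf4 binding sites) and 50 ng pTK-β-gal as internal control. At 4 h post-transfection, fresh medium with compound at various concentrations was added. Firefly luciferase was read 24 h after compound addition, normalized to β-galactosidase and expressed as a percentage of control luciferase activity.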

For experiment [2], the system named is HCT-116. Kind of experiment: Growth inhibition of human HCT116 cells assessed as viable cells after 3 days using resazurin by […] assay. The format is functional, cell-based. The conditions noted are these: HCT-116, 72 h. In short, it runs like this:
(§1)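 Cells grown in RPMI 1640 + 10% FBS + penicillin/streptomycin, trypsinized and seeded at 2 × 10³ cells/well. Compound added 24 h later as a concentration curve starting at 10 μg/mL with nine further 2-fold dilutions. After 3 days of exposure, viability was read with CellTiter-Blue (resazurin to resorufin). IC50 is the average of three separate experiments.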

Experiment [3] relates to SW480. Kind of experiment: Growth inhibition of human SW480 cells assessed as viable cells after 3 days using resazurin by […] assay. The format is functional, cell-based. As to conditions: SW480, 72 h. In short, it runs like this: as §1
In general terms: Resazurin is reduced to fluorescent resorufin, in cell work by metabolically active cells.

Experiment [4] can be described thus: Ratio of IC50 for human HCT116 cells to IC50 for […]/TCF4 pathway expressed in HCT116 cells. The format is cell-based. The conditions noted are these: HCT-116.
In experiment [5] the test system is HCT-116. Kind of experiment: Growth inhibition of human HCT116 cells assessed as clonogenic growth after 9 days using crystal violet staining. The format is functional, cell-based. The conditions noted are these: HCT-116, 216 h. The gist of the method: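 HCT116 cells in RPMI 1640 + 10% FBS + penicillin/streptomycin, plated at 300 cells/well in six-well plates 8 h before treatment with or without inhibitor (highest final concentration 1.5 μM). Incubated 9 days, then fixed with 10% acetic acid in methanol, stained with 0.05% crystal violet and colonies counted. IC50 is the average of three separate experiments.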

Chain of TCF4/beta-catenin (P35222 2-781 limits assumed, stated change not applied): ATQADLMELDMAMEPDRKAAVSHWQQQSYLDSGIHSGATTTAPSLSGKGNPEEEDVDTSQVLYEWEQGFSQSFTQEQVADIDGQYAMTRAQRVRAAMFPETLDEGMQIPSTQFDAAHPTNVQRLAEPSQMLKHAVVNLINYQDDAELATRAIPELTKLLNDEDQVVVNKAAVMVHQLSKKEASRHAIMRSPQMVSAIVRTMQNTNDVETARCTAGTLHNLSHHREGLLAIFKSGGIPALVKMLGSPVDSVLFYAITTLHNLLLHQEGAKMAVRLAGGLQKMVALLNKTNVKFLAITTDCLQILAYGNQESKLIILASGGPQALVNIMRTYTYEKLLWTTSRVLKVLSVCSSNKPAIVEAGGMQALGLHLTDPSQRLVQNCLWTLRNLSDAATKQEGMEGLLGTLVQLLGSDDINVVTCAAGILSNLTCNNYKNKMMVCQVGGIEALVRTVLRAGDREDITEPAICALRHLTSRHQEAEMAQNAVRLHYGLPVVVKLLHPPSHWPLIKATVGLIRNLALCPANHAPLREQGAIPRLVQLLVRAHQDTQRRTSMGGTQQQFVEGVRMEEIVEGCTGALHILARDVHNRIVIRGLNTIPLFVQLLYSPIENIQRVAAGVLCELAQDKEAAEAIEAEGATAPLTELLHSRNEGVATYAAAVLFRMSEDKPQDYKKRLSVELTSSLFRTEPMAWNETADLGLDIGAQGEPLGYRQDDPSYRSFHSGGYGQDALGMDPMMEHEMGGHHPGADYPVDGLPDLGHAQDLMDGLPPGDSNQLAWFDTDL
Chain of TCF4/beta-catenin (Q9NQB0 whole entry, stated change not applied): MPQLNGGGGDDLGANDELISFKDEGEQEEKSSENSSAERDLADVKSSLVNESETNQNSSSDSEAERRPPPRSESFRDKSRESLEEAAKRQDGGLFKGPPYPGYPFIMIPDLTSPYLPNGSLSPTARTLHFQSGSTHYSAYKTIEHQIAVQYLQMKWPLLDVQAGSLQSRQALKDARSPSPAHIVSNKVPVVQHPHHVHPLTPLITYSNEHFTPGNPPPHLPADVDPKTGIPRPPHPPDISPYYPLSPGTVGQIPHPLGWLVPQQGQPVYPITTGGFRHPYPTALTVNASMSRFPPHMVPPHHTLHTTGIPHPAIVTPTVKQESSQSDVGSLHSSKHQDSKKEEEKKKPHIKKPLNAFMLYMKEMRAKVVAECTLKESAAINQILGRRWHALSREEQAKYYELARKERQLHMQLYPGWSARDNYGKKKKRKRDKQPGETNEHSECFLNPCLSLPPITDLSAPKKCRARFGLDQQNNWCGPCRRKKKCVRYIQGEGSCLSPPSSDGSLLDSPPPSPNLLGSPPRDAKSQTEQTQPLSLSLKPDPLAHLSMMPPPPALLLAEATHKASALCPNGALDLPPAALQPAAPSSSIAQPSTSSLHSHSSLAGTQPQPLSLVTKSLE

As a reminder, the IC50 is the midpoint of a concentration-inhibition curve. As for `CCCNc1nc(NCc2ccc(C(=O)NCCc3ccc(F)cc3)cc2)c2cc(C)ccc2n1`, the IC50 in experiment [1] stood at 2000 nM; in experiment [2], 1600 nM; in experiment [3], 1600 nM.
As to `CCCNc1nc(NCc2ccc(C(=O)N3CCC(C(=O)NCc4ccc(F)cc4)CC3)cc2)c2ccccc2n1`, the figures for the 50% inhibitory concentration (IC50) in experiment [2] and in experiment [3] were 5500 nM and 5700 nM, respectively.
On to `CN(C)c1nc(NCc2ccc(NC(=O)c3ccncc3)cc2)c2ccccc2n1`, for which the IC50 was 15000 nM in experiment [2] and 11000 nM in experiment [3].
As to `CN(C)c1nc(NCc2ccc(NC(=O)c3ccc(F)cc3)cc2)c2ccccc2n1`, the 50% inhibitory concentration (IC50) in experiment [2] was 1300 nM; in experiment [3], 2200 nM.
Turning to `Cc1ccc2nc(N(C)C)nc(NCc3ccc(C(=O)Nc4ccc(Cl)nc4)cc3)c2c1`, the IC50 in experiment [1] is 2500 nM; in experiment [2], 1300 nM; in experiment [3], 1100 nM.
On the same counts, the results for `CCNc1nc(NCc2ccc(C(=O)N[C@H]3C[C@@H]3c3ccccc3)cc2)c2cc(C)ccc2n1` (relative stereo) are 3500 nM, 1700 nM and 1800 nM.
With `CNc1nc(NCc2ccc(C(=O)NCCc3ccc(F)cc3)cc2)c2cc(C)ccc2n1`, the figures for the half-inhibitory concentration (IC50) in experiment [1], in experiment [2] and in experiment [3] were 1000 nM, 1100 nM and 1500 nM, respectively.
Regarding `CC1CN(c2nc(NCc3ccc(C(=O)Nc4ccc(F)cc4)cc3)c3ccccc3n2)CCN1` (racemic), the IC50 in experiment [1] was above 5000 nM; in experiment [2] it was 2800 nM; in experiment [3], 3200 nM.
For `CNc1nc(NCc2ccc(NS(=O)(=O)c3ccc(F)cc3)cc2)c2ccccc2n1`, the IC50 in experiment [2] was determined as 5300 nM; in experiment [3] it was 4800 nM.
Taken in the same sequence, the figures for `Cc1ccc2nc(N(C)C)nc(NCc3ccc(C(=O)N4CCC(C(=O)NCc5ccc(F)cc5)CC4)cc3)c2c1` were 5600 nM and 5600 nM.
Take `CNc1nc(NCc2ccc(NC(=O)c3ccncc3)cc2)c2ccccc2n1`: the IC50 in experiment [2] and in experiment [3] was above 20000 nM throughout.
As to `Cc1ccc(S(=O)(=O)Nc2ccc(CNc3nc(N(C)C)nc4ccccc34)cc2)cc1`, the IC50 turned out to be 11000 nM in experiment [2] and 13000 nM in experiment [3].
Turning to `CN(C)c1nc(NCc2ccc(C(=O)Nc3ccc(F)cc3)cc2)c2ccccc2n1`, the IC50 in experiment [1] is 3000 nM; in experiment [2] it was 1900 nM; in experiment [3] it was 2600 nM.
Turning to `CCCNc1nc(NCc2ccc(NC(=O)c3ccc(F)cc3)cc2)c2ccccc2n1`, the half-inhibitory concentration (IC50) in experiment [1] turned out to be 2500 nM; in experiment [2], 1700 nM; in experiment [3], 2000 nM. Besides, the Ratio IC50 in experiment [4] was determined as 2.
Consider `CCCNc1nc(NCc2ccc(C(=O)NC3CCN(C(=O)c4ccc(F)cc4)CC3)cc2)c2cc(C)ccc2n1`, for which the values for the concentration for half-maximal inhibition (IC50) in experiment [2] and in experiment [3] were 6800 nM and 5500 nM, respectively.
Consider `Cc1ccc2nc(N(C)C)nc(NCc3ccc(C(=O)NC4CCN(Cc5ccc(F)cc5)CC4)cc3)c2c1`, for which the concentration for half-maximal inhibition (IC50) is 313 nM in experiment [5], 2500 nM in experiment [1], 800 nM in experiment [2] and 1100 nM in experiment [3].
With `CNc1ncc(Br)c(NCc2ccc(NC(=O)c3ccc(F)cc3)cc2)n1`, the half-maximal inhibitory concentration (IC50) in experiment [2] and in experiment [3] was above 20000 nM in each case.
Consider `CN(C)c1nc(NCc2ccc(C(=O)N3CCC(C(=O)NCc4ccc(F)cc4)CC3)cc2)c2ccccc2n1`, for which the IC50 in experiment [2] was 5700 nM; in experiment [3], 5500 nM.
Take `Cc1ccc2nc(N3CCNC(C)C3)nc(NCc3ccc(C(=O)NC4CCN(Cc5ccc(F)cc5)CC4)cc3)c2c1` (racemic): the values for the concentration for half-maximal inhibition (IC50) in experiment [1], in experiment [2] and in experiment [3] were above 5000 nM, 2000 nM and 1000 nM, respectively.
In the case of `CCNc1nc(NCc2ccc(C(=O)Nc3ccc(F)cc3)cc2)c2ccccc2n1`, the IC50 worked out at 3500 nM in experiment [1], 1900 nM in experiment [2] and 2500 nM in experiment [3].
On the same counts, the results for `Cc1ccc2nc(N(C)C)nc(NCc3ccc(C(=O)N[C@H]4C[C@@H]4c4ccccc4)cc3)c2c1` (relative stereo) are 3000 nM, 1300 nM and 2400 nM.
Regarding `CNc1nc(NCc2ccc(C(=O)NC3CCN(Cc4ccc(F)cc4)CC3)cc2)c2cc(C)ccc2n1`, the IC50 in experiment [1] worked out at 3000 nM; in experiment [2] it was 1200 nM; in experiment [3], 1300 nM.
Consider `CCCNc1nc(NCc2ccc(C(=O)N3CCC(C(=O)NCc4ccc(F)cc4)CC3)cc2)c2cc(C)ccc2n1`, for which the IC50 is 4600 nM in experiment [2] and 5200 nM in experiment [3].
On the same counts, the results for `CN1CCN(c2nc(NCc3ccc(NC(=O)c4ccncc4)cc3)c3ccccc3n2)CC1` are above 20000 nM and above 20000 nM.
`Cc1ccc2nc(N(C)C)nc(NCc3ccc(C(=O)NCc4ccc(F)cc4)cc3)c2c1`: the IC50 was 298 nM in experiment [5], 2000 nM in experiment [1], 900 nM in experiment [2] and 1100 nM in experiment [3].
In the case of `CN(C)CCCNc1nc(NCc2ccc(NC(=O)c3ccc(CN4CCN(C)CC4)cc3)cc2)c2ccccc2n1`, the 50% inhibitory concentration (IC50) in experiment [2] and in experiment [3] was above 20000 nM throughout.
Take `Cc1ccc2nc(N(C)C)nc(NCc3ccc(C(=O)NCCc4ccc(F)cc4)cc3)c2c1`: the concentration for half-maximal inhibition (IC50) was found to be 264 nM in experiment [5], 1500 nM in experiment [1], 600 nM in experiment [2] and 1400 nM in experiment [3].
`CNc1ncc(C)c(NCc2ccc(NC(=O)c3ccc(F)cc3)cc2)n1`: the IC50 in experiment [2] and in experiment [3] was above 20000 nM in each case.
Consider `C=CCNc1nc(NCc2ccc(C(=O)Nc3ccc(F)cc3)cc2)c2cc(C)ccc2n1`, for which the results for the IC50 in experiment [2] and in experiment [3] were 13000 nM and 10000 nM, respectively.
Turning to `C=CCNc1nc(NCc2ccc(C(=O)Nc3ccc(F)cc3)cc2)c2ccccc2n1`, the IC50 in experiment [2] is 14000 nM; in experiment [3], 11000 nM.
As to `CCCCNc1nc(NCc2ccc(C(=O)Nc3ccc(F)cc3)cc2)c2ccccc2n1`, the 50% inhibitory concentration (IC50) is 381 nM in experiment [5], 1500 nM in experiment [1], 1400 nM in experiment [2] and 1000 nM in experiment [3].
With `CCNc1nc(NCc2ccc(NC(=O)c3ccc(F)cc3)cc2Cl)c2ccccc2n1`, the IC50 in experiment [2] is 1500 nM; in experiment [3], 1600 nM.
As to `CCCNc1nc(NCc2ccc(C(=O)Nc3ccc(F)cc3)cc2)c2ccccc2n1`, the IC50 in experiment [5] amounted to 684 nM; in experiment [1], 3000 nM; in experiment [2] it was 1500 nM; in experiment [3], 1600 nM.
On to `CNc1nc(NCc2ccc(NS(=O)(=O)c3ccc(C)cc3)cc2)c2ccccc2n1`, for which the IC50 in experiment [2] amounted to 5800 nM; in experiment [3] it was 4900 nM.
In the case of `CCCNc1nc2ccccc2c(NCc2ccc(NC(=O)c3ccc(F)cc3)cc2)c1C#N`, the IC50 in experiment [2] and in experiment [3] was above 20000 nM each time.
Consider `Cc1ccc(S(=O)(=O)Nc2ccc(CNc3nc(N4CCN(C)CC4)nc4ccccc34)cc2)cc1`, for which the IC50 in experiment [2] and in experiment [3] was above 20000 nM throughout.
Consider `O=C(Nc1ccc(F)cc1)c1ccc(CNc2nc(NC3CC3)nc3ccccc23)cc1`, for which the results for the IC50 in experiment [2] and in experiment [3] were 2700 nM and 2600 nM, respectively.
On to `C=CCNc1nc(NCc2ccc(C(=O)NC3CCN(C(=O)c4ccc(F)cc4)CC3)cc2)c2cc(C)ccc2n1`, for which the IC50 was found to be 6900 nM in experiment [2] and 5200 nM in experiment [3].
Taken in the same sequence, the figures for `CNc1nc(NCc2ccc(C(=O)Nc3ccc(F)cc3)cc2)c2ccccc2n1` were 2900 nM and 4100 nM.
`CCCNc1nc(NCc2ccc(C(=O)NCc3ccc(F)cc3)cc2)c2cc(C)ccc2n1`: the IC50 worked out at 4400 nM in experiment [2] and 2200 nM in experiment [3].
For the compound `CCNc1ncc(C)c(NCc2ccc(NC(=O)c3ccc(F)cc3)cc2)n1`, the IC50 in experiment [2] and in experiment [3] was above 20000 nM in each case.
As for `CNc1nc(NCc2ccc(NC(=O)c3ccc(F)cc3)cc2Cl)c2ccccc2n1`, the results for the IC50 in experiment [2] and in experiment [3] were 2000 nM and 2300 nM, respectively.
As to `CN1CCN(c2nc(NCc3ccc(NC(=O)c4ccc(F)cc4)cc3)c3ccccc3n2)CC1`, the IC50 in experiment [2] is 1800 nM; in experiment [3], 2500 nM.
Turning to `CNc1nc2ccccc2c(NCc2ccc(NC(=O)c3ccc(F)cc3)cc2)c1C#N`, the IC50 in experiment [2] and in experiment [3] was above 20000 nM each time.
For `CCCNc1nc(NCc2ccc(C(=O)NC3CCN(Cc4ccc(F)cc4)CC3)cc2)c2cc(C)ccc2n1`, the half-maximal inhibitory concentration (IC50) in experiment [1] came out at 3000 nM; in experiment [2], 1600 nM; in experiment [3] it was 1100 nM.
Consider `Cc1ccc2nc(N3CCNC(C)C3)nc(NCc3ccc(C(=O)NCc4ccc(F)cc4)cc3)c2c1` (racemic), for which the IC50 in experiment [2] is 2900 nM; in experiment [3] it was 1400 nM.
As to `CNc1nc(NCc2ccc(NC(=O)c3ccc(F)cc3)cc2)c2ccccc2n1`, the results for the IC50 in experiment [1], in experiment [2] and in experiment [3] were 3500 nM, 1600 nM and 2000 nM, respectively. Besides, in experiment [4], the Ratio IC50 came out at 2.
On to `CN(C)CCCNc1nc(NCc2ccc(NC(=O)c3ccc(F)cc3)cc2)c2ccccc2n1`, for which the IC50 in experiment [2] is 10000 nM; in experiment [3], 14000 nM.
Consider `O=S(=O)(Nc1ccc(CNc2nc(NC3CC3)nc3ccccc23)cc1)c1ccc(F)cc1`, for which the figures for the IC50 in experiment [2] and in experiment [3] were 4900 nM and 4100 nM, respectively.
As to `CNc1nc(NCc2ccc(NC(=O)c3ccc(CN4CCN(C)CC4)cc3)cc2)c2ccccc2n1`, the values for the 50% inhibitory concentration (IC50) in experiment [2] and in experiment [3] were 10000 nM and 11000 nM, respectively.
With `CCCNc1nc(NCc2ccc(C(=O)Nc3ccc(Cl)nc3)cc2)c2cc(C)ccc2n1`, the IC50 in experiment [1] amounted to 2500 nM; in experiment [2], 1500 nM; in experiment [3] it was 2100 nM.
